# Experimental data from ChEMBL document CHEMBL4052618, “Design, synthesis, SAR discussion, in vitro and in vivo evaluation of novel selective EGFR modulator to inhibit L858R/T790M double mutants” (Eur J Med Chem, 2017).
# pIC50: −log10 of the molar value.
# What was measured:
# [1] = target: Tyrosine-protein kinase ABL1 (Homo sapiens) (UniProt P00519); test: Inhibition of ABL1 (unknown origin) at 1 uM relative to control
# [2] = target: Tyrosine-protein kinase SYK (Homo sapiens) (UniProt P43405); test: Inhibition of SYK (unknown origin) at 1 uM relative to control
# [3] = target: Proto-oncogene tyrosine-protein kinase ROS (Homo sapiens) (UniProt P08922); test: Inhibition of ROS1 (unknown origin) at 1 uM relative to control
# [4] = Half life in mouse liver microsomes; type: ADME, microsome
# [5] = Half life in human liver microsomes; type: ADME, microsome
# [6] = target: Receptor tyrosine-protein kinase erbB-2 (Homo sapiens) (UniProt P04626); test: Inhibition of ERBB2 (HER2) (unknown origin) at 1 uM relative to control
# [7] = Half life in Sprague-Dawley rat at 1 mg/kg, iv by LC-MS/MS analysis; type: ADME, organism-based; conditions: in vivo
# Procedure, shortened: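 Male Sprague-Dawley rats (200-240 g) were dosed either by tail vein at 1 mg/kg in 2% DMSO/20% PEG400/78% buffered saline or by oral gavage at 10 mg/kg in 0.5% methylcellulose. Blood was drawn by orbital sinus puncture at 2 min to 24 h into heparin, and plasma was analysed by LC/MS/MS in SRM mode. Parameters came from non-compartmental analysis.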
# [8] = target: Cyclin-dependent kinase 1/cyclin B1 (Homo sapiens) (UniProt P06493+P14635); test: Inhibition of CDK1/cyclin B (unknown origin) at 1 uM relative to control; type: protein-complex assay
# [9] = target: Epidermal growth factor receptor (Homo sapiens, UniProt P00533, L858R/T790M); test: Inhibition of human recombinant cytoplasmic GST-tagged EGFR T790M/L858R double mutant (668 to 1210 residues) expressed in baculovirus using TK-substrate-biotin preincubated for 15 mins followed by substrate addition measured after 60 mins by FRET-based Z'-Lyte assay
# [10] = target: ALK tyrosine kinase receptor (Homo sapiens) (UniProt Q9UM73); test: Inhibition of ALK (unknown origin) at 1 uM relative to control
# [11] = target: Casein kinase I isoform alpha (Homo sapiens) (UniProt P48729); test: Inhibition of CSNK1A1 (unknown origin) at 1 uM relative to control
# [12] = Intrinsic clearance in dog liver microsomes; type: ADME, Canis lupus familiaris, microsome; conditions: read-out: CLH
# NCI-H1975 [13] = test: In vivo anti tumor activity against human NCI-H1975 cells xenografted in nude C.B-17 SCID mouse model assessed as tumor volume at 5 mg/kg, ig for 18 days measured twice a week (reference value: 948.05 mm3); type: functional
# [14] = target: Activated CDC42 kinase 1 (Homo sapiens) (UniProt Q07912); test: Inhibition of TNK2 (unknown origin) at 1 uM relative to control
# [15] = target: Cytoplasmic tyrosine-protein kinase BMX (Homo sapiens) (UniProt P51813); test: Inhibition of BMX (unknown origin) at 1 uM relative to control
# [16] = target: Calcium/calmodulin-dependent protein kinase type II subunit beta (Homo sapiens) (UniProt Q13554); test: Inhibition of CAMK2B (unknown origin) at 1 uM relative to control
# [17] = target: Insulin-like growth factor 1 receptor (Homo sapiens) (UniProt P08069); test: Inhibition of IGF1R (unknown origin) at 1 uM relative to control
# [18] = target: AMP-activated protein kinase (AMPK) alpha-1/beta-1/gamma-1 (Homo sapiens) (UniProt P54619+Q9Y478+Q13131); test: Inhibition of AMPK A1/B1/G1 (unknown origin) at 1 uM relative to control; type: protein-complex assay
# A-431 = test: Antiproliferative activity against human A431 cells harboring wild-type EGFR; type: functional, cell-based
# [19] = target: Tyrosine-protein kinase ITK/TSK (Homo sapiens) (UniProt Q08881); test: Inhibition of ITK (unknown origin) at 1 uM relative to control
# [20] = Intrinsic clearance in rat liver microsomes; type: ADME, microsome; conditions: read-out: CLH
# [21] = target: RAC-beta serine/threonine-protein kinase (Homo sapiens) (UniProt P31751); test: Inhibition of AKT2 (unknown origin) at 1 uM relative to control
# [22] = Intrinsic clearance in human hepatocytes assessed per million cells; type: ADME, cell-based, Hepatocyte
# [23] = target: Serine/threonine-protein kinase Sgk1 (Homo sapiens) (UniProt O00141); test: Inhibition of SGK (unknown origin) at 1 uM relative to control
# [24] = target: Insulin receptor (Homo sapiens) (UniProt P06213); test: Inhibition of INSR (unknown origin) at 1 uM relative to control
# [25] = target: Tyrosine-protein kinase JAK3 (Homo sapiens) (UniProt P52333); test: Inhibition of JAK3 (unknown origin) at 1 uM relative to control
# [26] = target: Protein kinase C gamma type (Homo sapiens) (UniProt P05129); test: Inhibition of PRKCG (unknown origin) at 1 uM relative to control
# [27] = target: Tyrosine-protein kinase Yes (Homo sapiens) (UniProt P07947); test: Inhibition of YES1 (unknown origin) at 1 uM relative to control
# [28] = target: Serine/threonine-protein kinase Nek2 (Homo sapiens) (UniProt P51955); test: Inhibition of NEK2 (unknown origin) at 1 uM relative to control
# [29] = target: Epidermal growth factor receptor (Homo sapiens, UniProt P00533, L858R); test: Inhibition of human recombinant cytoplasmic GST-tagged EGFR L858R mutant expressed in baculovirus using TK-substrate-biotin preincubated for 15 mins followed by substrate addition measured after 60 mins by FRET-based Z'-Lyte assay
# [30] = target: cAMP-dependent protein kinase catalytic subunit alpha (Homo sapiens) (UniProt P17612); test: Inhibition of PRKACA (unknown origin) at 1 uM relative to control
# [31] = target: Inhibitor of nuclear factor kappa-B kinase subunit beta (Homo sapiens) (UniProt O14920); test: Inhibition of IKBKB (unknown origin) at 1 uM relative to control
# NCI-H1975 [32] = test: In vivo anti tumor activity against human NCI-H1975 cells xenografted in nude C.B-17 SCID mouse model assessed as tumor volume at 10 mg/kg, ig for 18 days measured twice a week (reference value: 948.05 mm3); type: functional
# [33] = target: Receptor tyrosine-protein kinase erbB-4 (Homo sapiens) (UniProt Q15303); test: Inhibition of ERBB4 (HER4) (unknown origin) at 1 uM relative to control
# [34] = target: Tyrosine-protein kinase Tec (Homo sapiens) (UniProt P42680); test: Inhibition of TEC (unknown origin) at 1 uM relative to control
# Mus musculus = test: Toxicity in nude C.B-17 SCID mouse model xenografted with human NCI-H1975 cells assessed as mortality at 5 to 20 mg/kg, ig for 18 days; type: organism-based; conditions: in vivo, po, 432 h
# Procedure, shortened: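 H1975 xenografts were set up by subcutaneous inoculation of 5 × 10^6 cells into C.B-17 SCID mice. At a mean tumor volume of 100-150 mm3, mice were randomized into groups of n = 9. They were dosed intragastrically once daily for 18 days at 5, 10 or 20 mg/kg, given as 0.1 mL/10 g body weight. The control group received PBS, and tumors were caliper-measured twice weekly.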
# Sequence of Receptor tyrosine-protein kinase erbB-2 (Homo sapiens) (P04626 whole entry): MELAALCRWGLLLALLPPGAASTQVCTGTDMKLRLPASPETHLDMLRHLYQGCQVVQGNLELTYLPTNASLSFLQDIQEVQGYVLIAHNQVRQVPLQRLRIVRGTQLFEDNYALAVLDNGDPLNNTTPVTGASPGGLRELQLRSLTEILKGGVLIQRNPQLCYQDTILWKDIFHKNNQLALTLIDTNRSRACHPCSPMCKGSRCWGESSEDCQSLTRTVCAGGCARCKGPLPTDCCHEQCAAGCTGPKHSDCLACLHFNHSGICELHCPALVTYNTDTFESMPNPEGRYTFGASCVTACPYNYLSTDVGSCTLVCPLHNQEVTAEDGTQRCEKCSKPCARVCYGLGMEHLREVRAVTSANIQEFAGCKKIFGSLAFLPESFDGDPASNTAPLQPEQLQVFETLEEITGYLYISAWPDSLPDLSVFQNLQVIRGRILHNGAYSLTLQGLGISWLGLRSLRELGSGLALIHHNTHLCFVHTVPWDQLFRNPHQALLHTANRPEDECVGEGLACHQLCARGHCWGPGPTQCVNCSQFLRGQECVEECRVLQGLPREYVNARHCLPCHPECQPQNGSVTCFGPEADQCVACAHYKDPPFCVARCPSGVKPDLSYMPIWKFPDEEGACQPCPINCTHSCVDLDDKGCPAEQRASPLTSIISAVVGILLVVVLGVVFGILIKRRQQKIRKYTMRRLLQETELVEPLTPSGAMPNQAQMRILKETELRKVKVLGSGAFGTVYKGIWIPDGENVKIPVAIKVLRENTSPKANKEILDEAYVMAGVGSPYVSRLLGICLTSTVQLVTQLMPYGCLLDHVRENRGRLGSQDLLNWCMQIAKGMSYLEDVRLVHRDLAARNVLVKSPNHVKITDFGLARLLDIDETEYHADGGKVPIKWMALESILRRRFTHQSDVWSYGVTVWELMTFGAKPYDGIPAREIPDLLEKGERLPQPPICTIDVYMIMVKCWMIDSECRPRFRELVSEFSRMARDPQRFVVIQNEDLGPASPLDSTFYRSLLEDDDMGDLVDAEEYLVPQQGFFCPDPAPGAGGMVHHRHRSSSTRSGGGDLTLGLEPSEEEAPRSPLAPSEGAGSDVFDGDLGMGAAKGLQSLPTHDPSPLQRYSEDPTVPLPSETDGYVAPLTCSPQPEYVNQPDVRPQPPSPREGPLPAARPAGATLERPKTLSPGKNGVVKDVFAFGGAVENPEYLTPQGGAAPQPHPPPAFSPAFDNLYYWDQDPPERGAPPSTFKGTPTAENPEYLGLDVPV
# Sequence of AMP-activated protein kinase (AMPK) alpha-1/beta-1/gamma-1 (Homo sapiens) (P54619 whole entry): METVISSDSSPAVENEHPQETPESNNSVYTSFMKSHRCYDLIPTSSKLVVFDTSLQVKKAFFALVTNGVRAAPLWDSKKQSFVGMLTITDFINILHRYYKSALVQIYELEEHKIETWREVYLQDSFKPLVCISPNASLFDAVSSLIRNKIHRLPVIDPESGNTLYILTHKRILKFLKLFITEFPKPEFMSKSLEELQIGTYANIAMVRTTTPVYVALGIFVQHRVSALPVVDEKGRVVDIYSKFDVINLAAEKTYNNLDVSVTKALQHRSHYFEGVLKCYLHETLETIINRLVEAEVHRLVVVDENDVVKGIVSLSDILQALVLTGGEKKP
# Sequence of AMP-activated protein kinase (AMPK) alpha-1/beta-1/gamma-1 (Homo sapiens) (Q13131 whole entry partner): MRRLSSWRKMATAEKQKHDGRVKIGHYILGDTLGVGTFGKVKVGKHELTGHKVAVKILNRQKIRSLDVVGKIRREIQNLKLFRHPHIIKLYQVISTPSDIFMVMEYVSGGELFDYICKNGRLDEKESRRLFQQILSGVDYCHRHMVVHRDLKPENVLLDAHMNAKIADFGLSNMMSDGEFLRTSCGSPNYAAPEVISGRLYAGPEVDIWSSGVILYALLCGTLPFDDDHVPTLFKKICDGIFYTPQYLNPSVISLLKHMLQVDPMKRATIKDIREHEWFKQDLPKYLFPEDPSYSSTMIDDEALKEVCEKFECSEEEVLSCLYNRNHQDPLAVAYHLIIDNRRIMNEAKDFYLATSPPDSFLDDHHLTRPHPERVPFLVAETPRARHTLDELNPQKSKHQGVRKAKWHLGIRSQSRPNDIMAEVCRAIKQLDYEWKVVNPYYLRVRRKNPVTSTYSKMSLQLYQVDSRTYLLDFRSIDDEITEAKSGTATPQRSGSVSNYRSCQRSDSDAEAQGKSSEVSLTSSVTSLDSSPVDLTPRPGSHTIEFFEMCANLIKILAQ
# Sequence of AMP-activated protein kinase (AMPK) alpha-1/beta-1/gamma-1 (Homo sapiens) (Q9Y478 2-270 partner limits assumed): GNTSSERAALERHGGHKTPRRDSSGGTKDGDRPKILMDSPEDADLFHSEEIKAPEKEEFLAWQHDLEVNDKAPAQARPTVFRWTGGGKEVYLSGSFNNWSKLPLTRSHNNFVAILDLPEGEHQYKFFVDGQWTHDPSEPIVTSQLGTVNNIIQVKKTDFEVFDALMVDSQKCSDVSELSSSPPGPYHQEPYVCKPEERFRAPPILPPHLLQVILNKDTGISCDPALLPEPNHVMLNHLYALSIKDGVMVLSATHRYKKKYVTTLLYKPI
# Sequence of RAC-beta serine/threonine-protein kinase (Homo sapiens) (P31751 whole entry): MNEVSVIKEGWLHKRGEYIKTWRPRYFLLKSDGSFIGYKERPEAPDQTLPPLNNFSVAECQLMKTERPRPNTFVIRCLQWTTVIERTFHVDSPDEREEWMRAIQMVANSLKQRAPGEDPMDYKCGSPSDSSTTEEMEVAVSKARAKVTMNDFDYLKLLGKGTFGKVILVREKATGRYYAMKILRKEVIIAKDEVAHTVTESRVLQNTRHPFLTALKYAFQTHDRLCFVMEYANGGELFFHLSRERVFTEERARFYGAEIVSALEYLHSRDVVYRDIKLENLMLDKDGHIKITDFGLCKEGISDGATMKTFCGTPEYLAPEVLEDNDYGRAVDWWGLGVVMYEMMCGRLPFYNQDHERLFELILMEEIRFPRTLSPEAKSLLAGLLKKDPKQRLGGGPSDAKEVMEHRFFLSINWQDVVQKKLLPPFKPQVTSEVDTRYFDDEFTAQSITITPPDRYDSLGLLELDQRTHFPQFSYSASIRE
# Sequence of Cytoplasmic tyrosine-protein kinase BMX (Homo sapiens) (P51813 whole entry): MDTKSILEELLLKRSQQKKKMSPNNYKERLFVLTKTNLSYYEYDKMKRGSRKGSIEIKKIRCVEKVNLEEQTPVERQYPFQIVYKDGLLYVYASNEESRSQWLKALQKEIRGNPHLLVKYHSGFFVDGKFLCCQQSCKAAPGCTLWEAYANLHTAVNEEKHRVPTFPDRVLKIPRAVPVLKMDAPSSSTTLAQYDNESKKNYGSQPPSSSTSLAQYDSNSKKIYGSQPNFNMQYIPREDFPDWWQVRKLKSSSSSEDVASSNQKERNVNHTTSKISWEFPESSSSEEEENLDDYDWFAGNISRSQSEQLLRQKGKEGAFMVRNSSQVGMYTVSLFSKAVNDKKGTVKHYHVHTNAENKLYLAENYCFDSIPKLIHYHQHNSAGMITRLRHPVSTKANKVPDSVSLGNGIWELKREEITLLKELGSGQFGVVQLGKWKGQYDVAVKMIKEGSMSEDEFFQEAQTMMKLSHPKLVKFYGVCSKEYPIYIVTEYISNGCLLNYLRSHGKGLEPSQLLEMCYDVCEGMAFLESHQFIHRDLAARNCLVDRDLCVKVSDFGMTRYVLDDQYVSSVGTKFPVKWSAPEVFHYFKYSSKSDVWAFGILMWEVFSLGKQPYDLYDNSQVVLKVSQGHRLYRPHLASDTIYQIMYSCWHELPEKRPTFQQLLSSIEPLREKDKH
# Sequence of Tyrosine-protein kinase Yes (Homo sapiens) (P07947 2-543 limits assumed): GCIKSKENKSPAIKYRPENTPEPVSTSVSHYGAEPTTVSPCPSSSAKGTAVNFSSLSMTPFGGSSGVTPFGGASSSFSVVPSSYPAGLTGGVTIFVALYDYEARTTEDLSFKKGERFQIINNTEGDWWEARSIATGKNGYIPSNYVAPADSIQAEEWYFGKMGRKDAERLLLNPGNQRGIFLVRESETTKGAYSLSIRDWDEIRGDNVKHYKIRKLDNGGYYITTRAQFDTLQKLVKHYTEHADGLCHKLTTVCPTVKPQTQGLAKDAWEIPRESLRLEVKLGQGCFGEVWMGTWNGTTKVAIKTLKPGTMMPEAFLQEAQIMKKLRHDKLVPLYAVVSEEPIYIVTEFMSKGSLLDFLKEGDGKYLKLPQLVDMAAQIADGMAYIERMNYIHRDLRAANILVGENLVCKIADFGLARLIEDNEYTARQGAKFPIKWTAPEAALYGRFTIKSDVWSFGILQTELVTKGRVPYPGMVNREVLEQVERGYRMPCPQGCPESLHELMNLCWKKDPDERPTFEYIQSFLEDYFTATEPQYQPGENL
# Sequence of Cyclin-dependent kinase 1/cyclin B1 (Homo sapiens) (P06493 whole entry, looked up, the tested form may be a part): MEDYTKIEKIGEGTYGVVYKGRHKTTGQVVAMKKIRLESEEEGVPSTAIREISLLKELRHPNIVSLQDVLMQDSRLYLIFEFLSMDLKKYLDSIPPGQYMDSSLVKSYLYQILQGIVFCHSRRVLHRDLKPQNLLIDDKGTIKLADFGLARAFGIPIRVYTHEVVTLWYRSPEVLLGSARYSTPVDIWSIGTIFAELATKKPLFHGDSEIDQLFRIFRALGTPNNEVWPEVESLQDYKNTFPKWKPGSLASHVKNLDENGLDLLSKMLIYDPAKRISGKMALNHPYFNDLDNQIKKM
# Sequence of Cyclin-dependent kinase 1/cyclin B1 (Homo sapiens) (P14635 whole entry, looked up, the tested form may be a part): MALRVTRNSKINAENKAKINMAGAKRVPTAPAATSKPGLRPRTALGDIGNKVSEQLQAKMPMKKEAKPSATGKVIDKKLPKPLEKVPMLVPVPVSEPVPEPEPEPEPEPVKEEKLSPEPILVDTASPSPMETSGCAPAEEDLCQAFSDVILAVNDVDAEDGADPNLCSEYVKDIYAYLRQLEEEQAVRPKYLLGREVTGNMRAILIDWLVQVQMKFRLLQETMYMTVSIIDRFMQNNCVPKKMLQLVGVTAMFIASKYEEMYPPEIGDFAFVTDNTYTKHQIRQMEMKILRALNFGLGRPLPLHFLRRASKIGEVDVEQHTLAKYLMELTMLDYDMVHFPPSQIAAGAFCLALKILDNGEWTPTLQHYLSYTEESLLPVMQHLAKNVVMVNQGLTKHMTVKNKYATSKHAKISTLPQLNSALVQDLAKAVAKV
smiles,measurement,setting,value
C=CC(=O)Nc1cc(Nc2nccc(-c3cn4c5c(cccc35)CCC4)n2)c(OC)cc1N(C)CCN(C)C,inhibition,[1],-2%
same,inhibition,[2],4%
same,inhibition,[3],94%
same,half-life,[4],11.9 min
same,half-life,[5],> 180 min
same,inhibition,[6],87%
same,half-life,[7],270 min
same,inhibition,[8],5%
same,pIC50,[9],8.54 to 8.59
same,inhibition,[10],84%
same,inhibition,[11],-4%
same,CLint scaled,[12],63.4 mL/min/kg
same,Activity,NCI-H1975 [13],527.78 mm3
same,inhibition,[14],75%
same,inhibition,[15],80%
same,inhibition,[16],14%
same,inhibition,[17],21%
same,inhibition,[18],7%
same,pIC50,A-431,6.06
same,inhibition,[19],66%
same,CLint scaled,[20],54 mL/min/kg
same,inhibition,[21],1%
same,CLH,[22],5 µL/min/10^6 cells
same,inhibition,[23],10%
same,inhibition,[24],36%
same,inhibition,[25],89%
same,inhibition,[26],-2%
same,inhibition,[27],10%
same,inhibition,[28],7%
same,pIC50,[29],8.22 to 8.28
same,inhibition,[30],2%
same,inhibition,[31],0%
same,Activity,NCI-H1975 [32],239.33 mm3
same,inhibition,[33],78%
same,inhibition,[34],52%
same,Activity,Mus musculus,Non-Toxic
